Experiments:
Blood [1] = test: Antiinflammatory activity in human whole blood assessed as reduction in LPS-induced IL-6 production preincubated for 30 mins followed by LPS challenge and measured after overnight incubation by mesoscale assay; assay type: functional, tissue-based
MV4-11 = test: Growth inhibition of human MV4-11 cells incubated for 72 hrs by Cell-titre glo assay; assay type: functional, cell-based; conditions: MV4-11, 72 h
[2] = target: Bromodomain-containing protein 3 (Homo sapiens, UniProt Q15059, Y73A); test: Displacement of Alexa Fluor 647 labelled I-BET762 from N-terminal His6-tagged human BRD3 BD2 (1 to 435 residues)/BD1 Y73A mutant expressed in Escherichia coli after 1 hr by TR-FRET assay
Procedure, shortened: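 Single-mutant tandem bromodomain constructs (Tyr→Ala in the other domain), N-terminal 6His, expressed in E. coli. Compounds were titrated from 10 mM DMSO stocks. Protein at 10 nM in 50 mM HEPES, 50 mM NaCl, 1 mM CHAPS, pH 7.4 with Alexa Fluor 647–I-BET762 tracer at 50 nM (200 nM for BRDT Y66A). Plates were equilibrated 1 h at rt in the dark, then 1.5 nM Eu-anti-6His was added.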

[3] = target: Bromodomain-containing protein 2 (Homo sapiens, UniProt P25440, Y113A); test: Displacement of Alexa Fluor 647 labelled I-BET762 from N-terminal His6-tagged human BRD2 BD2 (1 to 473 residues)/BD1 Y113A mutant expressed in Escherichia coli after 1 hr by TR-FRET assay
[4] = target: Bromodomain-containing protein 2 (Homo sapiens, UniProt P25440, Y386A); test: Displacement of Alexa Fluor 647 labelled I-BET762 from N-terminal His6-tagged human BRD2 BD1 (1 to 473 residues)/BD2 Y386A mutant expressed in Escherichia coli after 1 hr by TR-FRET assay
[5] = Cmax in CD1 mouse at 10 mg/kg, ip measured up to 12 hrs by reverse-phase LC-MS/MS analysis; assay type: ADME, organism-based; design: dose 10 mg/kg, route intraperitoneal; conditions: in vivo
Procedure, shortened: (§1)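 Three male CD1 mice (30–33 g) given a single ip dose of 10 mg/kg, formulated at 2 mg/mL in 10% Kleptose in saline at pH 5 and dosed at 5 mL/kg. Serial tail-vein blood (ca. 20 µL) was taken up to 12 h, with a terminal cardiac sample at 24 h. Blood was diluted 1:1 with water, extracted by acetonitrile protein precipitation with internal standard, and quantified by reverse-phase LC-MS/MS (positive ion) against standards in control blood. Values are mean of n = 3.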

[6] = Tmax in CD1 mouse at 10 mg/kg, ip measured up to 12 hrs by reverse-phase LC-MS/MS analysis; assay type: ADME, organism-based; conditions: in vivo; procedure, shortened: as §1
[7] = Elimination half life in CD1 mouse at 10 mg/kg, ip measured up to 7 hrs by reverse-phase LC-MS/MS analysis; assay type: ADME, organism-based; conditions: in vivo, read-out: beta t1/2 (converted); procedure, shortened: as §1
[8] = Terminal half life in CD1 mouse at 10 mg/kg, ip measured after 7 to 24 hrs by reverse-phase LC-MS/MS analysis; assay type: ADME, organism-based; conditions: in vivo, read-out: beta t1/2 (converted); procedure, shortened: as §1
[9] = AUCinfinity in CD1 mouse at 10 mg/kg, ip measured up to 12 hrs by reverse-phase LC-MS/MS analysis; assay type: ADME, organism-based; design: dose 10 mg/kg, time infinity, route intraperitoneal; conditions: in vivo; procedure, shortened: as §1
[10] = Unbound fraction in CD1 mouse blood at 200 to 1000 ng/ml incubated for 4 hrs by LC-MS/MS-based rapid equilibrium dialysis method; assay type: ADME, tissue-based
[11] = target: Bromodomain-containing protein 4 (Homo sapiens, UniProt O60885, Y97A); test: Displacement of Alexa Fluor 647 labelled I-BET762 from N-terminal His6-tagged human BRD4 BD2 (1 to 477 residues)/BD1 Y97A mutant expressed in Escherichia coli after 1 hr by TR-FRET assay
[12] = target: Bromodomain-containing protein 4 (Homo sapiens, UniProt O60885, Y390A); test: Displacement of Alexa Fluor 647 labelled I-BET762 from N-terminal His6-tagged human BRD4 BD1 (1 to 477 residues)/BD2 Y390A mutant expressed in Escherichia coli after 1 hr by TR-FRET assay
[13] = target: Bromodomain testis-specific protein (Homo sapiens, UniProt Q58F21, Y309A); test: Displacement of Alexa Fluor 647 labelled I-BET762 from N-terminal His6-tagged human BRDT BD1 (1 to 397 residues)/BD2 Y309A mutant expressed in Escherichia coli after 1 hr by TR-FRET assay
[14] = target: Bromodomain-containing protein 3 (Homo sapiens, UniProt Q15059, Y348A); test: Displacement of Alexa Fluor 647 labelled I-BET762 from N-terminal His6-tagged human BRD3 BD1 (1 to 435 residues)/BD2 Y348A mutant expressed in Escherichia coli after 1 hr by TR-FRET assay
[15] = target: Bromodomain testis-specific protein (Homo sapiens, UniProt Q58F21, Y66A); test: Displacement of Alexa Fluor 647 labelled I-BET762 from N-terminal His6-tagged human BRDT BD2 (1 to 397 residues)/BD1 Y66A mutant expressed in Escherichia coli after 1 hr by TR-FRET assay
Homo sapiens [16] = organism: Homo sapiens; test: Selectivity index, difference between pIC50 for N-terminal His6-tagged human BRD2 BD1 (1 to 473 residues)/ BD2 Y386A mutant expressed in Escherichia coli to pIC50 for N-terminal His6-tagged human BRD2 BD2 (1 to 473 residues)/BD1 Y113A mutant expressed in Escherichia coli
Homo sapiens [17] = organism: Homo sapiens; test: Selectivity index, difference between pIC50 for N-terminal His6-tagged human BRD3 BD1 (1 to 435 residues)/BD2 Y348A mutant expressed in Escherichia coli to pIC50 for N-terminal His6-tagged human BRD3 BD2 (1 to 435 residues)/BD1 Y73A mutant expressed in Escherichia coli
Homo sapiens [18] = organism: Homo sapiens; test: Selectivity index, difference between pIC50 for N-terminal His6-tagged human BRDT BD1 (1 to 397 residues)/ BD2 Y309A mutant expressed in Escherichia coli to pIC50 for N-terminal His6-tagged human BRDT BD2 (1 to 397 residues)/BD1 Y66A mutant expressed in Escherichia coli
PBMC [19] = test: Antiinflammatory activity in human PBMC assessed as reduction in LPS-induced IL-6 production incubated for 18 to 24 hrs by mesoscale assay; assay type: functional, cell-based
PBMC [20] = test: Antiinflammatory activity in human PBMC assessed as reduction in LPS-induced MCP1 production incubated for 18 to 24 hrs by mesoscale assay; assay type: functional, cell-based
Blood [21] = test: Antiinflammatory activity in human whole blood assessed as reduction in LPS-induced MCP1 production preincubated for 30 mins followed by LPS challenge and measured after overnight incubation by mesoscale assay; assay type: functional, tissue-based
[22] = target: T1, Bromodomain-containing protein 3 (Homo sapiens, UniProt Q15059); test: Binding affinity to BRD3 BD1 (unknown origin) by isothermal titration calorimetric method
[23] = target: T2, Bromodomain-containing protein 2 (Homo sapiens, UniProt P25440); test: Binding affinity to BRD2 BD1 (unknown origin) by isothermal titration calorimetric method
[24] = target: T1, Bromodomain-containing protein 3; test: Binding affinity to BRD3 BD2 (unknown origin) by isothermal titration calorimetric method
[25] = target: T2, Bromodomain-containing protein 2; test: Binding affinity to BRD2 BD2 (unknown origin) by isothermal titration calorimetric method

Bromodomain-containing protein 3 (Homo sapiens, UniProt Q15059, Y73A), sequence (Q15059 2-726 Y73A limits assumed): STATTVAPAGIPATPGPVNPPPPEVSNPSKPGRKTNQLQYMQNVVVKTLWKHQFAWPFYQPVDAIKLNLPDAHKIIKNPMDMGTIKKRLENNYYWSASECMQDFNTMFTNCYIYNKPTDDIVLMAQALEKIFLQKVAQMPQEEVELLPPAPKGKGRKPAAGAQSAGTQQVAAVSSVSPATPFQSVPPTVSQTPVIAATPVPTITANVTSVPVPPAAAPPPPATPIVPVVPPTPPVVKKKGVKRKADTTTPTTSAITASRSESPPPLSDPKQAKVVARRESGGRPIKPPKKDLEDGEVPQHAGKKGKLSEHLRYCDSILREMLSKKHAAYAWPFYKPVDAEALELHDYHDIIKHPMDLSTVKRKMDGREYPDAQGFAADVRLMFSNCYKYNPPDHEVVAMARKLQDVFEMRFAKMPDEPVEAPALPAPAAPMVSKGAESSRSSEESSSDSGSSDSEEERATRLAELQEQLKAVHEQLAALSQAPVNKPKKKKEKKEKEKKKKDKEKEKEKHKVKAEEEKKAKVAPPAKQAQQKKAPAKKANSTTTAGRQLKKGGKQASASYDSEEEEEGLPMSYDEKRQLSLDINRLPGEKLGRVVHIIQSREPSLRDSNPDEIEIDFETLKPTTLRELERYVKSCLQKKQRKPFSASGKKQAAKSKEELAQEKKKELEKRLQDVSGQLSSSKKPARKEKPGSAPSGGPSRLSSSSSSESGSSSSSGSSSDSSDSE
Bromodomain-containing protein 2 (Homo sapiens, UniProt P25440, Y386A), sequence (P25440 whole entry Y386A, the tested form may be a part): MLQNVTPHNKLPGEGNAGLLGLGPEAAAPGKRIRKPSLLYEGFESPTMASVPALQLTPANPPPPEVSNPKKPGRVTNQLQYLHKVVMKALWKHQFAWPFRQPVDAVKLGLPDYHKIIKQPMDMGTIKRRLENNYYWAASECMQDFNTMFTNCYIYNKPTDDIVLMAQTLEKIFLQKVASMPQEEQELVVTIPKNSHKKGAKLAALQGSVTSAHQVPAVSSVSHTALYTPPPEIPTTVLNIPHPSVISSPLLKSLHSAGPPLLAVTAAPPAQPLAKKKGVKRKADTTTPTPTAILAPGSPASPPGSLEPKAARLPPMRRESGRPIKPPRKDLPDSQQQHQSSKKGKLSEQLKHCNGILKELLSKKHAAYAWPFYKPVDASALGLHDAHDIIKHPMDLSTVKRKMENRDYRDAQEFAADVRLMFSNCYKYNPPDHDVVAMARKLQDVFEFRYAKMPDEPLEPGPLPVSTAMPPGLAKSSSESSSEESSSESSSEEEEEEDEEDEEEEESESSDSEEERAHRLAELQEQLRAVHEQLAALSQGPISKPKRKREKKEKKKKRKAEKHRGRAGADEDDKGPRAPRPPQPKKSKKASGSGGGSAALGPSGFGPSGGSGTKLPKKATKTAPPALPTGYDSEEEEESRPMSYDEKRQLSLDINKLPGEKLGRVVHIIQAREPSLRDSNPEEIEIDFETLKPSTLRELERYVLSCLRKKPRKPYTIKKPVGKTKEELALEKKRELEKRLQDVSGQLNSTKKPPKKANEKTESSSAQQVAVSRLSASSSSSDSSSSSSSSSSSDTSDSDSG
T2 sequence (P25440 whole entry): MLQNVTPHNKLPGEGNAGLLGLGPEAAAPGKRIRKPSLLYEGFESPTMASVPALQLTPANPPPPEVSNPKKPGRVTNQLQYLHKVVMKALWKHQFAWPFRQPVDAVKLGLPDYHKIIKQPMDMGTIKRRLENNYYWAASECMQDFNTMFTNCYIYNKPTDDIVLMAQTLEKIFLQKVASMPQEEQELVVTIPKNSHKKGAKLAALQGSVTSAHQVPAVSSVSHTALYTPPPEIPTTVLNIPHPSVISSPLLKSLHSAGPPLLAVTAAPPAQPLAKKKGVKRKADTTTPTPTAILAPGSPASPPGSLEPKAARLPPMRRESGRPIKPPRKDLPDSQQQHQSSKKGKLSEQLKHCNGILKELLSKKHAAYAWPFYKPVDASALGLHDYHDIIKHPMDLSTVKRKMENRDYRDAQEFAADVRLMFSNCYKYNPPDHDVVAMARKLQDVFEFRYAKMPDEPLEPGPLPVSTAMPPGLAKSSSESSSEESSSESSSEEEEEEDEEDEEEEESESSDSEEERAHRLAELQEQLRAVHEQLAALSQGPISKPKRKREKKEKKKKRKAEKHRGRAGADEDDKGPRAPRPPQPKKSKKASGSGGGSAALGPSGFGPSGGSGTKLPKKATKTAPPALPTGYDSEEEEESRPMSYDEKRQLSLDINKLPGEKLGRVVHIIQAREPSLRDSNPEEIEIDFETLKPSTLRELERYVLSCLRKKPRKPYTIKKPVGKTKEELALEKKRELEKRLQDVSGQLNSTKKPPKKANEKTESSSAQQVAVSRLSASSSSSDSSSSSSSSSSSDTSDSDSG
Bromodomain-containing protein 3 (Homo sapiens, UniProt Q15059, Y348A), sequence (Q15059 2-726 Y348A limits assumed): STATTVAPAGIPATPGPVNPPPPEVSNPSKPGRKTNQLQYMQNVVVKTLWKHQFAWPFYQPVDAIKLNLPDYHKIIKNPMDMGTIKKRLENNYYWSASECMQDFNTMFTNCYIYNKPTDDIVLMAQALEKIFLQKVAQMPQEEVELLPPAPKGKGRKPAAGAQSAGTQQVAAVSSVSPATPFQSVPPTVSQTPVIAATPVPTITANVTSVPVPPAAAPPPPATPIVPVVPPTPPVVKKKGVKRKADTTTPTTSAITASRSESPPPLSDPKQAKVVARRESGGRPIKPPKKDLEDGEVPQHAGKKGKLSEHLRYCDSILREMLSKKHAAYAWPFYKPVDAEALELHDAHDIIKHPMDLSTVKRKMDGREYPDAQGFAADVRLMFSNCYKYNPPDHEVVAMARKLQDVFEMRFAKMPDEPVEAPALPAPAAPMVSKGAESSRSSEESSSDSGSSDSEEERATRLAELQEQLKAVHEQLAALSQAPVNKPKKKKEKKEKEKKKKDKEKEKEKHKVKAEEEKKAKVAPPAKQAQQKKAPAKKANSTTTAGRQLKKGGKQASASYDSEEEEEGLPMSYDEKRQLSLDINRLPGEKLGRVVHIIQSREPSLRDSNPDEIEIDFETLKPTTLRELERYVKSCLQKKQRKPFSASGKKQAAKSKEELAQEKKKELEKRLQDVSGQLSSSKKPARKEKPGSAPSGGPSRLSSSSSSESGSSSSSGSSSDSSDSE
T1 sequence (Q15059 whole entry): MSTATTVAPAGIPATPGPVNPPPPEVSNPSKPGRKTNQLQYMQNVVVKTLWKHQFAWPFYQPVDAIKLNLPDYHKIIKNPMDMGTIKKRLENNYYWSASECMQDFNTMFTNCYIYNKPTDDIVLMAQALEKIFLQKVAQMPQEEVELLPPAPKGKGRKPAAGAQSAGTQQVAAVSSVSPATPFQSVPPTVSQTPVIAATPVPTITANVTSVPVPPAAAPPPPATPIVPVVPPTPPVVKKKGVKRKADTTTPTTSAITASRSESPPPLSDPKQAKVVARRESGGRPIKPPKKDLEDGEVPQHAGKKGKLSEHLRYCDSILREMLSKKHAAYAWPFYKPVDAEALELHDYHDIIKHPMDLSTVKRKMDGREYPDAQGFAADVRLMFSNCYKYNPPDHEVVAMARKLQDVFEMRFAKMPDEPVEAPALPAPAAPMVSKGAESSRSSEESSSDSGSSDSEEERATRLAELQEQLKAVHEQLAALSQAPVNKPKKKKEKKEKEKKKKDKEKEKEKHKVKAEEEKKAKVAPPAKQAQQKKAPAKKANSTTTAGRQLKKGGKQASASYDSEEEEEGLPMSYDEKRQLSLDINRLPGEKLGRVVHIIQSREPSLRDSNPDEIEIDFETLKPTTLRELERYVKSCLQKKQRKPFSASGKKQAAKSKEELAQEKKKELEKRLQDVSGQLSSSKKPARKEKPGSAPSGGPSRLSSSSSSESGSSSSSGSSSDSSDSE
Bromodomain-containing protein 2 (Homo sapiens, UniProt P25440, Y113A), sequence (P25440 whole entry Y113A, the tested form may be a part): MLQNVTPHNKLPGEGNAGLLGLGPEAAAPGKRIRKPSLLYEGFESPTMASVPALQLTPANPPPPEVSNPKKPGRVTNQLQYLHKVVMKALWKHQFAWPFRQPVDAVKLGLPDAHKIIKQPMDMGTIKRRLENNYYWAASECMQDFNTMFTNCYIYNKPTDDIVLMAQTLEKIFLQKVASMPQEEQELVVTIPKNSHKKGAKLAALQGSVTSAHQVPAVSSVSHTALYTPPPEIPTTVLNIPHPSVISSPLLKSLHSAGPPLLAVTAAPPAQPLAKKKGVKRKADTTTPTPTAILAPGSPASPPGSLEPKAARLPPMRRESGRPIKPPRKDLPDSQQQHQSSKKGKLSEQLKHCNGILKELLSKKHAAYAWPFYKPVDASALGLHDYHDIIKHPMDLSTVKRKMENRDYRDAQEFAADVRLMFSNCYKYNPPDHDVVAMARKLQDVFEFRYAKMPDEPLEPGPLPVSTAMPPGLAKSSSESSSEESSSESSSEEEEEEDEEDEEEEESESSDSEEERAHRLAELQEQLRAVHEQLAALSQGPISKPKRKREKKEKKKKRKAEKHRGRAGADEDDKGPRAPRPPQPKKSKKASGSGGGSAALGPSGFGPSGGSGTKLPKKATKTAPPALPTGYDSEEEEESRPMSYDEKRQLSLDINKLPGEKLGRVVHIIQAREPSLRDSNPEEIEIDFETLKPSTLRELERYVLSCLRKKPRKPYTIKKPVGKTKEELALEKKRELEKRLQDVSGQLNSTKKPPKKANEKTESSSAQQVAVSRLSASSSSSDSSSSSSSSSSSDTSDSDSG

Row | Structure (SMILES) | IC50 [11] [nM] | IC50 [12] [nM] | further results
1 | COCc1nc2cnc3cc(-c4c(C)noc4C)c(OC[C@H]4CCNC4)cc3c2n1[C@H](C)c1ccccc1 [GSK778] |  |  | IC50 (Blood [1]): 251 nM; IC50 (MV4-11): 100 nM; IC50 [2]: 1000 nM; IC50 [3]: 3160 nM; IC50 [4]: 79.4 nM; Cmax [5]: 2400 nM; Tmax [6]: 15 to 30 min; half-life [7]: 54 min; half-life [8]: 492 min; AUC(0-inf) [9]: 3.34 µM·h; fraction unbound at 4 h [10]: 0.08
2 | CC(=O)NCCCOc1cc2c(cc1-c1c(C)noc1C)ncc1c2n(C(C)c2ccccn2)c(=O)n1C (stereo unspecified) | 3160 | 794 | 
3 | Cc1noc(C)c1-c1cc2ncc3c(c2cc1C(=O)O)n(C(C)c1ccccn1)c(=O)n3C (stereo unspecified) | > 50100 | 12600 | 
4 | Cc1noc(C)c1-c1cc2ncc3c(c2cc1OCCCO)n(C(C)c1ccccn1)c(=O)n3C (stereo unspecified) | 6310 | 501 | 
5 | Cc1noc(C)c1-c1cc2ncc3c(c2cc1OCCN(C)C)n([C@H](C)c1ccccn1)c(=O)n3C | > 50100 | 2000 | 
6 | CNCCCOc1cc2c(cc1-c1c(C)noc1C)ncc1c2n(C(C)c2ccccn2)c(=O)n1C (stereo unspecified) | 25100 | 1000 | 
7 | Cc1noc(C)c1-c1cc2ncc3c(c2cc1OCCCN(C)C)n([C@H](C)c1ccccn1)c(=O)n3C | > 50100 | 1000 | 
8 | COCc1nc2cnc3cc(-c4c(C)noc4C)c(OC)cc3c2n1[C@H](C)c1ccccc1 | 39.8 | 10 | IC50 [2]: 15.8 nM; IC50 [3]: 39.8 nM; IC50 [13]: 25.1 nM; IC50 [14]: 10 nM; IC50 [4]: 12.6 nM; IC50 [15]: 316 nM; Selectivity Index (Homo sapiens [16]): 3.2; Selectivity Index (Homo sapiens [17]): 1.6; Selectivity Index (Homo sapiens [18]): 13
9 | Cc1noc(C)c1-c1cc2ncc3c(c2cc1OCCCN)n(C(C)c1ccccn1)c(=O)n3C (stereo unspecified) | 15800 | 631 | 
10 | COc1ccc2c(c1)C(c1ccc(Cl)cc1)=N[C@@H](NC(=O)OCc1ccccc1)c1nnc(C)n1-2 |  |  | IC50 (PBMC [19]): 316 nM; IC50 (PBMC [20]): 50.1 nM; IC50 (Blood [1]): 1580 nM; IC50 (MV4-11): 200 nM; IC50 (Blood [21]): 200 nM
11 | COc1cc2c(cc1-c1c(C)noc1C)ncc1[nH]c(=O)n([C@H](C)c3ccccn3)c12 |  |  | IC50 (PBMC [19]): 126 nM; IC50 (PBMC [20]): 39.8 nM; IC50 (Blood [1]): 1000 nM; IC50 (MV4-11): 100 nM; IC50 (Blood [21]): 200 nM; IC50 [2]: 79.4 nM; IC50 [13]: 126 nM; IC50 [14]: 31.6 nM; IC50 [15]: 1580 nM
12 | CC(=O)NCCCCn1c2c(c3ccccc31)C(=O)NCC2 |  |  | Kd [22]: 3300 to 8600 nM; Kd [23]: 3300 to 8600 nM; Kd [24]: > 300000 nM; Kd [25]: > 300000 nM
13 | Cc1noc(C)c1-c1cc2ncc3c(c2cc1CC(=O)O)n(C(C)c1ccccn1)c(=O)n3C (stereo unspecified) | > 50100 | > 50100 | 
14 | Cc1noc(C)c1-c1cc2ncc3c(c2cc1OCC(=O)O)n([C@H](C)c1ccccn1)c(=O)n3C | 12600 | 2000 | 

Second part, led by results:

Row | IC50 [11] [nM] | IC50 [12] [nM] | Structure (SMILES) | further results
15 | 25100 | 501 | Cc1noc(C)c1-c1cc2ncc3c(c2cc1OC[C@H]1CCNC1)n(C(C)c1ccccn1)c(=O)n3C (mixture of isomers) | 
16 | 10000 | 251 | Cc1noc(C)c1-c1cc2ncc3c(c2cc1O[C@H]1C[C@@H](N)C1)n(C(C)c1ccccn1)c(=O)n3C (stereo partly specified) | 
17 | 31600 | 794 | Cc1noc(C)c1-c1cc2ncc3c(c2cc1OC[C@@H]1CCNC1)n(C(C)c1ccccn1)c(=O)n3C (mixture of isomers) | 
18 | 50100 | 1260 | Cc1noc(C)c1-c1cc2ncc3c(c2cc1O[C@@H]1CCNC1)n([C@H](C)c1ccccn1)c(=O)n3C | 
19 | 3160 | 79.4 | Cc1noc(C)c1-c1cc2ncc3c(c2cc1O[C@H]1C[C@H](N)C1)n(C(C)c1ccccn1)c(=O)n3C (stereo partly specified) | 
20 | 501 | 50.1 | COc1cc2c(cc1-c1c(C)noc1C)ncc1c2n([C@H](C)c2ccccn2)c(=O)n1C | 
21 | 31600 | 1260 | Cc1noc(C)c1-c1cc2ncc3c(c2cc1OCCN)n(C(C)c1ccccn1)c(=O)n3C (stereo unspecified) | 
22 | > 50100 | 6310 | Cc1noc(C)c1-c1cc2ncc3c(c2cc1O[C@H]1CCNC1)n(C(C)c1ccccn1)c(=O)n3C (mixture of isomers) | 
23 | 39800 | 794 | Cc1noc(C)c1-c1cc2ncc3c(c2cc1OCC1CCNCC1)n(C(C)c1ccccn1)c(=O)n3C (stereo unspecified) | 

From ChEMBL document CHEMBL4622984, “Structure-Based Design of a Bromodomain and Extraterminal Domain (BET) Inhibitor Selective for the N-Terminal Bromodomains That Retains an Anti-inflammatory and Antiproliferative Phenotype” (J Med Chem, 2020)
